Tests used:
Kidney [1] = test: Drug uptake in MDR1A knockout Sprague-Dawley rat kidney at 1 mg/kg, iv; format: ADME, organism-based; design: dose 1 mg/kg, route intravenous; settings: in vivo
Kidney [2] = test: Drug uptake in BCRP knockout Sprague-Dawley rat kidney at 1 mg/kg, iv; format: ADME, organism-based; design: dose 1 mg/kg, route intravenous; settings: in vivo
[3] = Drug excretion in bile duct-cannulated MRP2 knockout Sprague-Dawley rat urine at 1 mg/kg, iv up to 24 hrs; format: ADME, organism-based; design: dose 1 mg/kg, route intravenous; settings: read-out: Drug excretion
Method in brief: (§1)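 Male Sprague-Dawley rats with bile-duct and femoral cannulation, housed in metabolism cages. Given an IV bolus of 1 mg/kg in 2 ml/kg 50% Cremophor EL in ethanol. Urine, bile and feces collected in toto 0–24 h, with cage wash at 24 h. Amounts quantified by LC-MS/MS and expressed as % of dose; n=6–12.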

[4] = Drug excretion in bile duct-cannulated wild-type Sprague-Dawley rat urine at 1 mg/kg, iv up to 24 hrs; format: ADME, organism-based; design: dose 1 mg/kg, route intravenous; settings: read-out: Drug excretion; method in brief: as §1
[5] = Clearance in wild-type Sprague-Dawley rat at 1 mg/kg, iv by LC-MS/MS analysis; settings: in vivo
[6] = AUC (infinity) in MDR1A knockout Sprague-Dawley rat at 5 mg/kg, po by LC-MS/MS analysis; format: ADME, organism-based; design: time infinity, dose 5 mg/kg, route oral; settings: plasma
[7] = Cmax in wild-type Sprague-Dawley rat at 5 mg/kg, po by LC-MS/MS analysis; format: ADME, organism-based; design: dose 5 mg/kg, route oral; settings: in vivo
Method in brief: (§2)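 Male Sprague-Dawley rats (knockouts age- and weight-matched to wild type), femoral-artery and vein cannulated, recovered ≥2 days. IV/oral crossover: 1 mg/kg IV bolus on day 0, then after a 3-day washout 5 mg/kg oral gavage in 10 ml/kg 50% Cremophor EL in ethanol. Arterial plasma 0–24 h, protein-precipitated, LC-MS/MS (positive ion, 1–5000 ng/ml). Noncompartmental analysis; n=5–9.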

[8] = Volume of distribution at steady state in wild-type Sprague-Dawley rat at 1 mg/kg, iv by LC-MS/MS analysis; format: ADME, organism-based; design: dose 1 mg/kg, route intravenous; settings: in vivo, read-out: Vdss
Method in brief: (§3)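 Male Sprague-Dawley rats (knockout or wild type matched for age and weight), femoral artery and vein cannulated, at least 2 days recovery. Crossover design: IV bolus 1 mg/kg on day 0 (saline with 0.2 M equivalents HCl), oral gavage 10 mg/kg on day 3 (water with 0.2 M equivalents HCl). Arterial plasma sampled to 24 h (Mdr1a oral arm to 4 h). Analysed by LC-MS/MS and noncompartmental analysis.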

[9] = AUC (infinity) in wild-type Sprague-Dawley rat at 1 mg/kg, iv by LC-MS/MS analysis; format: ADME, organism-based; design: time infinity, dose 1 mg/kg, route intravenous; settings: plasma
[10] = Drug excretion in bile duct-cannulated wild-type Sprague-Dawley rat feces at 1 mg/kg, iv up to 24 hrs; format: ADME, organism-based; design: dose 1 mg/kg, route intravenous; settings: faeces, read-out: Drug excretion; method in brief: as §1
[11] = Half life in BCRP knockout Sprague-Dawley rat at 5 mg/kg, po by LC-MS/MS analysis; format: ADME, organism-based; design: dose 5 mg/kg, route oral; settings: in vivo; method in brief: as §2
[12] = Clearance in MDR1A knockout Sprague-Dawley rat at 1 mg/kg, iv by LC-MS/MS analysis; settings: in vivo
[13] = Cmax in MDR1A knockout Sprague-Dawley rat at 5 mg/kg, po by LC-MS/MS analysis; format: ADME, organism-based; design: dose 5 mg/kg, route oral; settings: in vivo; method in brief: as §2
Rattus norvegicus [14] = test: AUC (infinity) in MRP2 knockout Sprague-Dawley rat at 1 mg/kg, iv by LC-MS/MS analysis; format: ADME, organism-based, Plasma; design: time infinity, dose 1 mg/kg, route intravenous; settings: in vivo
[15] = Drug excretion in bile duct-cannulated MDR1A knockout Sprague-Dawley rat urine at 1 mg/kg, iv up to 24 hrs; format: ADME, organism-based; design: dose 1 mg/kg, route intravenous; settings: read-out: Drug excretion
Method in brief: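 Male Sprague-Dawley Mdr1a knockout rats with bile duct and femoral cannulas, housed in metabolism cages. […] Urine, bile and feces were collected in total over 0–24 h, and cage wash was taken at 24 h.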

[16] = Drug excretion in bile duct-cannulated BCRP knockout Sprague-Dawley rat urine at 1 mg/kg, iv up to 24 hrs; format: ADME, organism-based; design: dose 1 mg/kg, route intravenous; settings: read-out: Drug excretion; method in brief: as §1
[17] = Oral bioavailability in BCRP knockout Sprague-Dawley rat at 5 mg/kg by LC-MS/MS analysis; format: ADME, organism-based; settings: in vivo; method in brief: as §2
[18] = Oral bioavailability in MRP2 knockout Sprague-Dawley rat at 5 mg/kg by LC-MS/MS analysis; format: ADME, organism-based; settings: in vivo; method in brief: as §2
[19] = Volume of distribution at steady state in MRP2 knockout Sprague-Dawley rat at 1 mg/kg, iv by LC-MS/MS analysis; format: ADME, organism-based; design: dose 1 mg/kg, route intravenous; settings: in vivo, read-out: Vdss; method in brief: as §3
Brain = test: Drug uptake in MDR1A knockout Sprague-Dawley rat brain at 1 mg/kg, iv; format: ADME, organism-based; design: dose 1 mg/kg, route intravenous; settings: in vivo
[20] = AUC (infinity) in BCRP knockout Sprague-Dawley rat at 1 mg/kg, iv by LC-MS/MS analysis; format: ADME, organism-based; design: time infinity, dose 1 mg/kg, route intravenous; settings: plasma
[21] = Half life in BCRP knockout Sprague-Dawley rat at 1 mg/kg, iv by LC-MS/MS analysis; format: ADME, organism-based; design: dose 1 mg/kg, route intravenous; settings: in vivo; method in brief: as §3
[22] = Volume of distribution at steady state in MDR1A knockout Sprague-Dawley rat at 1 mg/kg, iv by LC-MS/MS analysis; format: ADME, organism-based; design: dose 1 mg/kg, route intravenous; settings: in vivo, read-out: Vdss; method in brief: as §3
Rattus norvegicus [23] = test: Clearance in MRP2 knockout Sprague-Dawley rat at 1 mg/kg, iv by LC-MS/MS analysis; settings: in vivo
[24] = AUC (infinity) in MDR1A knockout Sprague-Dawley rat at 1 mg/kg, iv by LC-MS/MS analysis; format: ADME, organism-based; design: time infinity, dose 1 mg/kg, route intravenous; settings: plasma
[25] = Drug excretion in bile duct-cannulated MRP2 knockout Sprague-Dawley rat feces at 1 mg/kg, iv up to 24 hrs; format: ADME, organism-based; design: dose 1 mg/kg, route intravenous; settings: faeces, read-out: Drug excretion; method in brief: as §1
[26] = Oral bioavailability in MDR1A knockout Sprague-Dawley rat at 5 mg/kg by LC-MS/MS analysis; format: ADME, organism-based; settings: in vivo

Drug uptake (Kidney [1]): Active
Drug uptake (Kidney [2]): Active
dose excreted at 24 h [3]: 4.5%
dose excreted at 24 h [4]: 3.1%
clearance [5]: 112 mL/min/kg
AUC(0-inf) [6]: 746 ng·h/mL
Cmax [7]: 30 ng/mL
Vd [8]: 30.3 L/kg
AUC(0-inf) [9]: 172 ng·h/mL
dose excreted at 24 h [10]: 2.3%
half-life [11]: 5.3 h
clearance [12]: 66.7 mL/min/kg
Cmax [13]: 145 ng/mL
AUC (Rattus norvegicus [14]): 375 ng·h/mL
dose excreted at 24 h [15]: 0.14%
dose excreted at 24 h [16]: 2%
bioavailability [17]: 13%
bioavailability [18]: 27%
Vd [19]: 28.6 L/kg
Drug uptake (Brain): Active
AUC(0-inf) [20]: 171 ng·h/mL
half-life [21]: 6.4 h
Vd [22]: 38.1 L/kg
CL (Rattus norvegicus [23]): 152 mL/min/kg
AUC(0-inf) [24]: 303 ng·h/mL
dose excreted at 24 h [25]: 2.8%
bioavailability [26]: 47%
Structure (SMILES): CC(=O)O[C@H]1C(=O)[C@@]2(C)[C@H]([C@H](OC(=O)c3ccccc3)[C@]3(O)C[C@H](OC(=O)[C@H](O)[C@@H](NC(=O)c4ccccc4)c4ccccc4)C(C)=C1C3(C)C)[C@]1(OC(C)=O)CO[C@@H]1C[C@@H]2O [PACLITAXEL]

From ChEMBL document CHEMBL3526049 (Drug Metab Dispos, 2012)
